Active and inactive are the calls of the source. No cut-off for these calls is given here.
What was measured:
GEN2.2 = test: Inhibition of CL097 induced JNK1/2 phosphorylation level in human GEN2.2 cells at 1 uM preincubated with compound for 1 hr followed by CL097 stimulation and measured after 30 mins by Western blot analysis; type: functional, cell-based
Procedure, shortened: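 Gen2.2 cells were pretreated with compound at 1 μM for 1 h, then stimulated with CL097 for 30 min. Lysates were analysed by Western blot for phosphorylation of p105, p38 and JNK1/2.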

[1] = AUC last in Swiss albino mouse at 1 mg/kg, iv measured upto 24 hrs by LC/MS/MS analysis; type: ADME, organism-based; conditions: in vivo
Procedure, shortened: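 Male Swiss albino mice. […] Blood was taken into K2EDTA from three mice per time point, from 0 to 24 h. Plasma was precipitated with acetonitrile and analysed by LC/MS/MS (LLOQ 1.138 ng/mL).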

[2] = biological target: Proto-oncogene tyrosine-protein kinase Src (Homo sapiens, UniProt P12931); test: Inhibition of SRC (unknown origin) Lys1 labeling site by KiNativ Profiling analysis
[3] = biological target: Calcium/calmodulin-dependent protein kinase kinase 2 (Homo sapiens) (UniProt Q96RR4); test: Inhibition of CaMKK2 Lys1 labeling site in human A-375 cells at 5 uM by KiNativ Profiling analysis relative to control; type: cell-based
Procedure, shortened: (§1)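 Live A375 melanoma cells were treated with compound at 5 or 0.5 μM. The cells were then lysed, and the lysates were labeled with a lysine-reactive ATP or ADP-biotin acyl probe (KiNativ). Inhibition is the compound's protection of each kinase labeling-site peptide from probe labeling, relative to untreated control.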

[4] = biological target: T1, Acylglycerol kinase, mitochondrial (Homo sapiens) (UniProt Q53H12); test: Inhibition of AGK ATP labeling site in human A-375 cells at 0.5 uM by KiNativ Profiling analysis relative to control; type: cell-based
T1 sequence (whole entry): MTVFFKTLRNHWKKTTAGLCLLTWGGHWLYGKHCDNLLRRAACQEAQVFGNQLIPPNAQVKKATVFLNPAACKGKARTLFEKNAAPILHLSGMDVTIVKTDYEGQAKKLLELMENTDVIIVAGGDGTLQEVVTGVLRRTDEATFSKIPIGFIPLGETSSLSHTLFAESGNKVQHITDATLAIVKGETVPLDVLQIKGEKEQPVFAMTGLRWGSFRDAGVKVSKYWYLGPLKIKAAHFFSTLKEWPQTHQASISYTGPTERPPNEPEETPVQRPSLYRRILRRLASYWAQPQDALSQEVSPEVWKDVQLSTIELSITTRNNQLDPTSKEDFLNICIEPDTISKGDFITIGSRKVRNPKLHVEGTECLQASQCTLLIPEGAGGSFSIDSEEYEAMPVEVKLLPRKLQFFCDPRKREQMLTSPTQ
Procedure, shortened: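 Live A375 melanoma cells were treated with compound at 5 or 0.5 μM, then lysed. The lysates were labeled with a lysine-reactive ATP or ADP-biotin probe. Kinase protection from probe labeling was measured by KiNativ.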

[5] = biological target: Calcium/calmodulin-dependent protein kinase type II subunit delta (Homo sapiens) (UniProt Q13557); test: Inhibition of CaMK2d Lys1 labeling site in human A-375 cells at 0.5 uM by KiNativ Profiling analysis relative to control; type: cell-based; procedure, shortened: as §1
[6] = biological target: T2, Scaffold protein ILK (Homo sapiens) (UniProt Q13418); test: Inhibition of ILK Lys1 labeling site in human A-375 cells at 0.5 uM by KiNativ Profiling analysis relative to control; type: cell-based
T2 sequence (whole entry): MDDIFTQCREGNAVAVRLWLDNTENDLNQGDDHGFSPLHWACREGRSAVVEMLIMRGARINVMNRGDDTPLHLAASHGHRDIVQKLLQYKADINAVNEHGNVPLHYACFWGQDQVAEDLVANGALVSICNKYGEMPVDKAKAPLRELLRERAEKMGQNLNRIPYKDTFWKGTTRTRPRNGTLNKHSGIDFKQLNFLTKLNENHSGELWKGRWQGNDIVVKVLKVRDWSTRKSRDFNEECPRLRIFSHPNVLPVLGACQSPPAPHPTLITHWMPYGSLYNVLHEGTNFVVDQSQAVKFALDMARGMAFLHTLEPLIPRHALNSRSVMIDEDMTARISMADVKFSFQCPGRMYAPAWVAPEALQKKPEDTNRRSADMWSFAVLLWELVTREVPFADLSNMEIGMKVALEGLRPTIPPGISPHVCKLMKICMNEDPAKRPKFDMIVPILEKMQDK

[7] = biological target: Serine/threonine-protein kinase 26 (Homo sapiens) (UniProt Q9P289); test: Inhibition of MST4 ACT labeling site in human A-375 cells at 0.5 uM by KiNativ Profiling analysis relative to control; type: cell-based
[8] = biological target: T3, Serine/threonine-protein kinase Nek9 (Homo sapiens) (UniProt Q8TD19); test: Inhibition of NEK9 Lys1 labeling site harbouring RTEDDSLVVWKEVDLTR in human A-375 cells at 0.5 uM by KiNativ Profiling analysis relative to control; type: cell-based
T3 sequence (whole entry): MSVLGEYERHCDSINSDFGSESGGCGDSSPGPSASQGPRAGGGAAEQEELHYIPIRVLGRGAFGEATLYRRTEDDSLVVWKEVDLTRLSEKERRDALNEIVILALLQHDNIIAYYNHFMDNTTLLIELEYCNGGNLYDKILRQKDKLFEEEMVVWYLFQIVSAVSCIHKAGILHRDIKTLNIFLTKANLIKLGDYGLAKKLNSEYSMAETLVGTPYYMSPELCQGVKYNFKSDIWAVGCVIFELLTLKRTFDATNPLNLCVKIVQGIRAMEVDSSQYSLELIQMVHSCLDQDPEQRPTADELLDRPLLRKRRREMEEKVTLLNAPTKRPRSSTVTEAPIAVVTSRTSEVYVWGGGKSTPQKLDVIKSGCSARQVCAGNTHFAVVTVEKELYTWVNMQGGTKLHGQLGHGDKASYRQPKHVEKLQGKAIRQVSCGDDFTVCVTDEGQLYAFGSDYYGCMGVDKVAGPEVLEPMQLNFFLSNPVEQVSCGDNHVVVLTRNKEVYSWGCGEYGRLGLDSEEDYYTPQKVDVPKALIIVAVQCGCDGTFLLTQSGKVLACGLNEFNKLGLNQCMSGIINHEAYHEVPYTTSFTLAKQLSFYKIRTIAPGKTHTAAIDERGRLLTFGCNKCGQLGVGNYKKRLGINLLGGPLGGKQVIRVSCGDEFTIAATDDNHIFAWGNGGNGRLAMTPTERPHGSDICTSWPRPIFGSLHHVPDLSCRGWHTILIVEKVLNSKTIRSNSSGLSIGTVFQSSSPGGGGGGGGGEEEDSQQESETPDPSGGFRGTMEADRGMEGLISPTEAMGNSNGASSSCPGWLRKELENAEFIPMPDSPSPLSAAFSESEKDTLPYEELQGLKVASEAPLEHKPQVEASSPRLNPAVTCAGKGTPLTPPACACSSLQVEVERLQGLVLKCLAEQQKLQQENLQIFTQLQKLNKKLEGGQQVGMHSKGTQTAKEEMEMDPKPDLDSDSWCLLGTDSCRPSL

[9] = biological target: Cyclin-dependent kinase 18 (Homo sapiens) (UniProt Q07002); test: Inhibition of PCTAIRE3 Lys1 labeling site harbouringSKLTENLVALKEIR in human A-375 cells at 0.05 uM by KiNativ Profiling analysis relative to control; type: cell-based
Cyclin-dependent kinase 18 (Homo sapiens), sequence (Q07002 whole entry): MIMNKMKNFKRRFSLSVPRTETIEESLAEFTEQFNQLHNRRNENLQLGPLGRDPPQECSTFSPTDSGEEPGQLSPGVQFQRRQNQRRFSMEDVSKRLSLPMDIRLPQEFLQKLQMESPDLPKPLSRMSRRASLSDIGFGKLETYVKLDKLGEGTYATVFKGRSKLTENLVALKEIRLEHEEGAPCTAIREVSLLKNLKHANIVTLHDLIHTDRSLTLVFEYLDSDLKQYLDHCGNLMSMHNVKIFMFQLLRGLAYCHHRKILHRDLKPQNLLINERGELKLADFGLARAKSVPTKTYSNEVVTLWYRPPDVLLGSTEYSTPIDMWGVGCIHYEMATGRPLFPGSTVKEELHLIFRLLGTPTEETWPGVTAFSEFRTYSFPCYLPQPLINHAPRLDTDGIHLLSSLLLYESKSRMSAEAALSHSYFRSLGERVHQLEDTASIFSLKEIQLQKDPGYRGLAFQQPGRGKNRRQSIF

Serine/threonine-protein kinase 26 (Homo sapiens), sequence (Q9P289 2-416 limits assumed): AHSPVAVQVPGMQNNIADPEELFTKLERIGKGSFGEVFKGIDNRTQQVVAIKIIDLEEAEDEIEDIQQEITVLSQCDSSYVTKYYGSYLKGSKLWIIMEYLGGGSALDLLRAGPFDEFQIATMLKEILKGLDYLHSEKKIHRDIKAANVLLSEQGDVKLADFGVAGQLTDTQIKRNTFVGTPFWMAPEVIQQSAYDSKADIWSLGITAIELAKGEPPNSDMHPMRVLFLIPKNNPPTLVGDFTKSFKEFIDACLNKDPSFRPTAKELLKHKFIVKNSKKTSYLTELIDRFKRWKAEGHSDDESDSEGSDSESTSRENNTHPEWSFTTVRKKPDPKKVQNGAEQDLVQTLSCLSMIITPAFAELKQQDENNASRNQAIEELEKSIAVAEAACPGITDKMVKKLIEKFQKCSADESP
Proto-oncogene tyrosine-protein kinase Src, sequence (P12931 2-536 limits assumed): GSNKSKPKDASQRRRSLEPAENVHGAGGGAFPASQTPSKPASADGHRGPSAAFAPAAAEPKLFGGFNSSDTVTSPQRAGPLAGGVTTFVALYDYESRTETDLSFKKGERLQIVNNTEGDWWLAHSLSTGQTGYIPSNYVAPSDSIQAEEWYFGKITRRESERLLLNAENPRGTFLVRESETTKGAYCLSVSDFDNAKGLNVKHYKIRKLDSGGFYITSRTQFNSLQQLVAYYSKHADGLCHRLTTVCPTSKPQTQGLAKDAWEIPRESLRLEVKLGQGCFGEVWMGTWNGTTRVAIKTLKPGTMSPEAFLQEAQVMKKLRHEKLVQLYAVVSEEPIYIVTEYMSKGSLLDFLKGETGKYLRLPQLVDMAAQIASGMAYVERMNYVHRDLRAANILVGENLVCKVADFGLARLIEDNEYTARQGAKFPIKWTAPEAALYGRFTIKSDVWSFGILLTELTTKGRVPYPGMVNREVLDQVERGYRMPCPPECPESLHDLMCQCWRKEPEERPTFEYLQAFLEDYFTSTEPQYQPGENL
Calcium/calmodulin-dependent protein kinase kinase 2 (Homo sapiens), sequence (Q96RR4 2-588 limits assumed): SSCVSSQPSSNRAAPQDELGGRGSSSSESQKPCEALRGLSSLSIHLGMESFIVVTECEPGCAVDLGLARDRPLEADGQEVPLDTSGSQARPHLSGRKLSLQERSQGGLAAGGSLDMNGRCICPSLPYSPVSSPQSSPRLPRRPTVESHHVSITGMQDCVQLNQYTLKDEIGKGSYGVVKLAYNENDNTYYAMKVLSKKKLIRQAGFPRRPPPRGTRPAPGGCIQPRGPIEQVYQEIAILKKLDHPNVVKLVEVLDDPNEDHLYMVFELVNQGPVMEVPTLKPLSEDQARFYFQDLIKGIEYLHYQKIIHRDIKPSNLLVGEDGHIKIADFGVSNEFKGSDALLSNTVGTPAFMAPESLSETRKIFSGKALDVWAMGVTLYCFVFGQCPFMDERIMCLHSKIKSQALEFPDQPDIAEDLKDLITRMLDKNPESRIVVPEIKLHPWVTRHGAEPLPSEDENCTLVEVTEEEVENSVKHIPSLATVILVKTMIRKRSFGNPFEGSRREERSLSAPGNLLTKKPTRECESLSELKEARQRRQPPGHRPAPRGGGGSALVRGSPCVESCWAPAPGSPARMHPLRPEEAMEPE
Calcium/calmodulin-dependent protein kinase type II subunit delta (Homo sapiens), sequence (Q13557 whole entry): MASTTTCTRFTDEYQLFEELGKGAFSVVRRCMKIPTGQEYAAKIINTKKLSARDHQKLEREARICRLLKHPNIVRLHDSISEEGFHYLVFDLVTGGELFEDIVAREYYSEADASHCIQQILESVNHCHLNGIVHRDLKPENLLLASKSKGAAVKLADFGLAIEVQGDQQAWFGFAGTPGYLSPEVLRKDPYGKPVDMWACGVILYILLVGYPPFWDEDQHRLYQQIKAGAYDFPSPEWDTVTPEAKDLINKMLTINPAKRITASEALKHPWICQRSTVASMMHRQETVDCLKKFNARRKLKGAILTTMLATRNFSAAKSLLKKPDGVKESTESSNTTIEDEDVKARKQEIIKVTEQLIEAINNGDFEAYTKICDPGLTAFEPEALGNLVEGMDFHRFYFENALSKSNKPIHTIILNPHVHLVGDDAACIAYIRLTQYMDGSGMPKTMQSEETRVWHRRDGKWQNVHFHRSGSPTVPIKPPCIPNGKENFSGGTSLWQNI

CNc1cc(Oc2cc(C(=O)Nc3cc(-n4cnc(C)c4)cc(C(F)(F)F)c3)ccc2C)ncn1
inhibition (GEN2.2): inactive

CCN1CCN(Cc2ccc(NC(=O)c3ccc(C)c(Oc4ccnc5[nH]ccc45)c3)cc2C(F)(F)F)CC1
AUClast [1]: 195 ng·h/mL
IC50 [2]: 113 nM
inhibition (GEN2.2): Active
inhibition [3]: 33.2%
inhibition [4]: -0.1%
inhibition [5]: 8.7%
inhibition [6]: 4.9%
inhibition [7]: 31.3%
inhibition [8]: 13.9%
inhibition [9]: 2.5%

CCN1CCN(Cc2ccc(NC(=O)c3ccc(C)c(/C=C/c4cnc5[nH]ccc5c4OC)c3)cc2C(F)(F)F)CC1
AUClast [1]: 403 ng·h/mL
IC50 [2]: 204 nM
inhibition [3]: 14.4%
inhibition [4]: 7%
inhibition [5]: 26%
inhibition [6]: -1.2%
inhibition [7]: 18.3%
inhibition [8]: 7%
inhibition [9]: 8.5%

— ChEMBL document CHEMBL5696442, “Discovery of type II inhibitors of TGFβ-activated kinase 1 (TAK1) and mitogen-activated protein kinase kinase kinase kinase 2 (MAP4K2)” (J Med Chem, 2015)
